The record followed here is ChEMBL document CHEMBL1914454, “Novel N-linked aminopiperidine inhibitors of bacterial topoisomerase type II: broad-spectrum antibacterial agents with reduced hERG activity” (J Med Chem, 2011).

A short description of series [1]: Fraction unbound in human plasma at 10 uM after 16 hrs by equilibrium dialysis.
A short description of series [2]: Inhibition of Escherichia coli ATPase activity of topoisomerase 4 ParC/ParE subunit assessed as reduction in inorganic phosphate production after 24 hrs by ammonium molybdate/malachite-green based assay. The method in brief:
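Each reaction contained 0.5 nM each of E. coli ParC and ParE, 0.16 mM ATP and 0.005 mg/mL sheared salmon sperm DNA in 20 mM Tris pH 8.0 with 50 mM ammonium acetate, 8.0 mM MgCl₂, 0.5 mM EDTA, 5 mM DTT, 2.5% glycerol and 0.005% Brij-35. Compound dilution series; 24 h at room temperature. Quenched with malachite green; absorbance read at 650 nm. IC50 is the mean of three replicate experiments.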

A further series concerns Staphylococcus aureus. Briefly: Antibacterial activity against methicillin-susceptible Staphylococcus aureus after 18 to 24 hrs by broth microdilution method. The class given is functional. The method in brief:
(§1)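 Broth microdilution following CLSI guidelines in Mueller Hinton broth. Compounds in DMSO, diluted to 2% DMSO final, 11 doubling dilutions from 64 to 0.06 μg/mL. Incubated at 35 °C for 18−24 h; growth read by absorbance at 620 nm.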

For the next series, the system named is Pseudomonas aeruginosa. The experiment in a line: Antibacterial activity against Pseudomonas aeruginosa PAO1 after 18 to 24 hrs by broth microdilution method. The class given is functional. The method in brief:
as §1
(In general: In broth dilution the organism is exposed to a series of concentrations in liquid medium.)

The next series deals with Escherichia coli. The experiment in a line: Antibacterial activity against Escherichia coli W3110 after 18 to 24 hrs by broth microdilution method. In kind it is functional. Conditions: K-12 substr. W3110. The method in brief:
as §1

Series [3] addresses Voltage-gated inwardly rectifying potassium channel KCNH2 (Homo sapiens, UniProt Q12809). Briefly: Inhibition of human ERG by ionworks HT assay. A general note: In patch-clamp work, channel activity is measured electrically.
Series [4] can be described thus: Octanol-phosphate buffer partition coefficient, log D of the compound at pH 7.4 by LC/MS/UV analysis.
The next series deals with Streptococcus pneumoniae. The experiment in a line: Antibacterial activity against penicillin-susceptible Streptococcus pneumoniae D39 after 18 to 24 hrs by broth microdilution method. In kind it is functional. The method in brief:
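CLSI broth microdilution in 2.2% (w/v) Mueller Hinton broth with 0.65% (v/v) lysed horse blood. Compounds diluted from DMSO to 2% DMSO final, 11 doubling dilutions from 64 to 0.06 μg/mL. Incubated at 35 °C for 18−24 h; read at 620 nm.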

In brackets after ≈: the same amount, converted by molar mass.

Usually fraction unbound stands for the share of the substance not bound to proteins or other matrix. Higher therefore signals much free substance. The IC50 is the point on the concentration scale where inhibition reaches its midpoint. A word on the MIC: it is the smallest concentration in the dilution series that meets the test's criterion for growth inhibition. Read a low MIC as greater potency. As a reminder, the logD is the decadic logarithm of the distribution of all forms, ionised or not, between an organic phase and buffer at a given pH. Low values mean a more hydrophilic compound, high ones a more lipophilic compound.

Sequence of Voltage-gated inwardly rectifying potassium channel KCNH2 (Q12809 whole entry): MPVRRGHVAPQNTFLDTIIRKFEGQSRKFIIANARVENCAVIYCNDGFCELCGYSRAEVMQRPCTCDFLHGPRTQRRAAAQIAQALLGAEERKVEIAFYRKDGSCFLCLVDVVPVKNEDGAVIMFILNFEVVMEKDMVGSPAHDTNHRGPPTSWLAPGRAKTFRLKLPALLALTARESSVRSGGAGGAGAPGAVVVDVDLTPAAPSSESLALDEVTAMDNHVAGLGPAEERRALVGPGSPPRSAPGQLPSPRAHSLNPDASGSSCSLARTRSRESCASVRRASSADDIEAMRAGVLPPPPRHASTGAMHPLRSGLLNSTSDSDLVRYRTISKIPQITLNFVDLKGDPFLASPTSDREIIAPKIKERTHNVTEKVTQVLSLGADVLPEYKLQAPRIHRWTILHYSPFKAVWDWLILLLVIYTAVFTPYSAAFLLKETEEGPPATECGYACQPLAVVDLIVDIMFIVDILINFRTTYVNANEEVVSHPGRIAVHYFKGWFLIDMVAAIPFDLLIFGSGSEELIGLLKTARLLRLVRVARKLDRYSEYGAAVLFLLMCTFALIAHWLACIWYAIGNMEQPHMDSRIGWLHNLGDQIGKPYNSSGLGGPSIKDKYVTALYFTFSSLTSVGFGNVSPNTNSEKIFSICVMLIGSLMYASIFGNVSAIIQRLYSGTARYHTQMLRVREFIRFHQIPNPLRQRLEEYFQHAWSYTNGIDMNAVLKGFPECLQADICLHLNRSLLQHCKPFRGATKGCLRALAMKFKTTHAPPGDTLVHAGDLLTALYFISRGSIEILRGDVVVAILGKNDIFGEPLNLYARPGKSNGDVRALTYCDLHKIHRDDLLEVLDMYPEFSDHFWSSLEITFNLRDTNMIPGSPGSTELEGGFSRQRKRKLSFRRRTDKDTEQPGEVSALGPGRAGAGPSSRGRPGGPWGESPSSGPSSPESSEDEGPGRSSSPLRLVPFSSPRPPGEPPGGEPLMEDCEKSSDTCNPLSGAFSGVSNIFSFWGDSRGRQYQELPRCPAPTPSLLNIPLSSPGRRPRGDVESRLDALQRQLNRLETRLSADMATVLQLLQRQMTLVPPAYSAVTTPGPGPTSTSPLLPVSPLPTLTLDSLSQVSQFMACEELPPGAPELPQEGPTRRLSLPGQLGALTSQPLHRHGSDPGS

Compound `COc1ccc2c(c1)N(CCN1CCC(NCc3ccc4c(n3)NC(=O)CO4)CC1)C(=O)CC2` showed an unbound share (fraction unbound) at 16 h, 10 µM in series [1] of 0.04. The results for the IC50 in series [2] and in series [3] were 780 nM and 29000 nM, respectively. Moreover, the MIC against Staphylococcus aureus, against Pseudomonas aeruginosa, with Escherichia coli and against Streptococcus pneumoniae was above 8 µg/mL throughout. The logD in series [4] (octanol/phosphate buffer) turned out to be 0.66.
Compound `COc1ccc2ncc(F)c(CCN3CCC(NCc4ccc5c(n4)NC(=O)CO5)CC3)c2n1` yielded a fraction unbound at 16 h, 10 µM in series [1] of 0.06. The IC50 in series [2] amounted to 0.6 nM. Further, the MIC was 0.02 µg/mL (≈ 0.0429 µM) against Staphylococcus aureus, 1 µg/mL (≈ 2.14 µM) against Pseudomonas aeruginosa, 0.06 µg/mL (≈ 0.129 µM) against Escherichia coli and 0.03 µg/mL (≈ 0.0643 µM) with Streptococcus pneumoniae. The same compound yielded a logD in series [4] (octanol/phosphate buffer) of 1.78.
In series [1], `COc1ncc2ncc(=O)n(CCN3CCC(NCc4cc5c(cn4)OCCO5)CC3)c2n1` returned a fraction unbound at 16 h, 10 µM of 0.96. Also, the IC50 in series [2] is 28 nM; in series [3], 81000 nM. Moreover, the MIC in the series with Staphylococcus aureus was 0.25 µg/mL (≈ 0.551 µM); against Pseudomonas aeruginosa it was above 8 µg/mL; in the series with Escherichia coli, 2 µg/mL (≈ 4.41 µM); in the series on Streptococcus pneumoniae it was 0.25 µg/mL (≈ 0.551 µM). Besides, in series [4] (octanol/phosphate buffer), the logD was found to be 0.14.
`COc1ccc2ncc(F)c(CCN3CCC(NCc4cc5c(cn4)OCCO5)CC3)c2n1` showed a fraction unbound at 16 h, 10 µM in series [1] of 0.17. Further, the IC50 in series [2] worked out at 1.3 nM. The MIC against Staphylococcus aureus was below 0.01 µg/mL; in the series with Pseudomonas aeruginosa it was 4 µg/mL (≈ 8.82 µM); in the series with Escherichia coli, 0.13 µg/mL (≈ 0.287 µM); with Streptococcus pneumoniae it was below 0.07 µg/mL. For the same compound, in series [4] (octanol/phosphate buffer), the logD is 1.46.
Consider `COc1ccc2ccc(=O)n(CCN3CCC(NCc4cc5c(cn4)OCCO5)CC3)c2n1`, for which the fraction unbound at 16 h, 10 µM in series [1] is 0.31. Moreover, the values for the IC50 in series [2] and in series [3] were 2 nM and 40000 nM, respectively. For the same compound, the MIC against Staphylococcus aureus is 0.02 µg/mL (≈ 0.0443 µM); in the series on Pseudomonas aeruginosa, above 8 µg/mL; with Escherichia coli, 0.5 µg/mL (≈ 1.11 µM); against Streptococcus pneumoniae, 0.05 µg/mL (≈ 0.111 µM). This compound also registered a logD in series [4] (octanol/phosphate buffer) of 1.16.
In the case of `COc1ccc2c(c1)N(CCN1CCC(NCc3cc4c(cn3)OCCO4)CC1)C(=O)CO2`, in series [1], the fraction unbound at 16 h, 10 µM was found to be 0.18. Further, the MIC against Staphylococcus aureus was 0.13 µg/mL (≈ 0.286 µM); with Pseudomonas aeruginosa it was above 8 µg/mL; against Escherichia coli, 1 µg/mL (≈ 2.2 µM); in the series with Streptococcus pneumoniae it was 0.25 µg/mL (≈ 0.55 µM). The same compound displayed an IC50 in series [3] of 13000 nM. This compound also gave a logD in series [4] (octanol/phosphate buffer) of 1.24.
The compound `O=C1COc2ccccc2N1CCN1CCC(NCc2cc3c(cn2)OCCO3)CC1` had a fraction unbound at 16 h, 10 µM in series [1] of 0.26. For the same compound, the IC50 in series [2] is 100 nM. For the same compound, the MIC in the series on Staphylococcus aureus is 2 µg/mL (≈ 4.71 µM); in the series with Pseudomonas aeruginosa, above 8 µg/mL; in the series with Escherichia coli, 8 µg/mL (≈ 18.8 µM); against Streptococcus pneumoniae, 4 µg/mL (≈ 9.42 µM). In series [4] (octanol/phosphate buffer), this compound returned a logD of 1.04.
In turn, `O=C1COc2ccc(CNC3CCN(CCN4C(=O)COc5ccc(F)cc54)CC3)nc2N1` displayed a fraction unbound at 16 h, 10 µM in series [1] of 0.17. The MIC against Staphylococcus aureus worked out at 0.25 µg/mL (≈ 0.549 µM); against Pseudomonas aeruginosa, 3 µg/mL (≈ 6.59 µM); against Escherichia coli, 0.25 µg/mL (≈ 0.549 µM); against Streptococcus pneumoniae, 0.5 µg/mL (≈ 1.1 µM). In series [4] (octanol/phosphate buffer), this compound returned a pH-dependent lipophilicity (logD) of 0.9.
As for `COc1ccc2ncc(=O)n(CCN3CCC(NCc4cc5c(cn4)OCCO5)CC3)c2n1`, in series [1], the fraction unbound at 16 h, 10 µM is 0.47. The IC50 in series [2] turned out to be 1.5 nM. In addition, the MIC in the series with Staphylococcus aureus came out at 0.02 µg/mL (≈ 0.0442 µM); against Pseudomonas aeruginosa, 4 µg/mL (≈ 8.84 µM); against Escherichia coli, 0.25 µg/mL (≈ 0.552 µM); in the series on Streptococcus pneumoniae, 0.03 µg/mL (≈ 0.0663 µM). The compound further registered a logD in series [4] (octanol/phosphate buffer) of 0.83.
As to `COc1ccc2nnc(=O)n(CCN3CCC(NCc4ccc5c(n4)NC(=O)CO5)CC3)c2c1`, the IC50 in series [2] was determined as 26 nM. Also, the MIC against Staphylococcus aureus is above 8 µg/mL; in the series on Pseudomonas aeruginosa it was 8 µg/mL (≈ 17.2 µM); against Escherichia coli, 2 µg/mL (≈ 4.3 µM); against Streptococcus pneumoniae it was 8 µg/mL (≈ 17.2 µM).
`COc1ccc2c(c1)N(CCN1CCC(NCc3cc4c(cn3)OCCO4)CC1)C(=O)CS2` yielded a fraction unbound at 16 h, 10 µM in series [1] of 0.09. The MIC in the series with Staphylococcus aureus was 8 µg/mL (≈ 17 µM); with Pseudomonas aeruginosa, above 8 µg/mL; in the series on Escherichia coli it was above 8 µg/mL; against Streptococcus pneumoniae it was above 8 µg/mL.
With `COc1ccc2c(C)cc(=O)n(CCN3CCC(NCc4cc5c(cn4)OCCO5)CC3)c2c1`, the MIC is 0.02 µg/mL (≈ 0.0431 µM) against Staphylococcus aureus, above 8 µg/mL against Pseudomonas aeruginosa, 0.5 µg/mL (≈ 1.08 µM) in the series with Escherichia coli and 0.03 µg/mL (≈ 0.0646 µM) against Streptococcus pneumoniae. This compound came in with an IC50 in series [3] of 23000 nM. The logD in series [4] (octanol/phosphate buffer) amounted to 1.72.
As to `COc1cc2c(ccc(=O)n2CCN2CCC(NCc3cc4c(cn3)OCCO4)CC2)cn1`, in series [1], the unbound share (fraction unbound) at 16 h, 10 µM amounted to 0.17. Moreover, the IC50 in series [2] came to 28 nM. The MIC against Staphylococcus aureus is 1 µg/mL (≈ 2.21 µM); in the series on Pseudomonas aeruginosa, above 8 µg/mL; in the series with Escherichia coli, 8 µg/mL (≈ 17.7 µM); with Streptococcus pneumoniae it was 1 µg/mL (≈ 2.21 µM). The same compound showed a logD in series [4] (octanol/phosphate buffer) of 0.68.
For `COc1ccc2c(C)nc(=O)n(CCN3CCC(NCc4cc5c(cn4)OCCO5)CC3)c2c1`, the IC50 in series [2] is 82 nM; in series [3], above 33000 nM. For the same compound, the MIC was 2 µg/mL (≈ 4.3 µM) in the series with Staphylococcus aureus, above 8 µg/mL in the series on Pseudomonas aeruginosa, above 8 µg/mL in the series with Escherichia coli and 1 µg/mL (≈ 2.15 µM) in the series with Streptococcus pneumoniae. Moreover, the logD in series [4] (octanol/water) turned out to be 0.29.
For the compound `COc1ccc2c(c1)N(CCN1CCC(NCc3ccc4c(n3)NC(=O)CO4)CC1)C(=O)OC2`, in series [1], the fraction unbound at 16 h, 10 µM amounted to 0.26. The IC50 in series [2] is 4.4 nM; in series [3], 42000 nM. For the same compound, the MIC came to 1 µg/mL (≈ 2.14 µM) against Staphylococcus aureus, 4 µg/mL (≈ 8.56 µM) in the series on Pseudomonas aeruginosa, 0.5 µg/mL (≈ 1.07 µM) in the series on Escherichia coli and 0.5 µg/mL (≈ 1.07 µM) in the series on Streptococcus pneumoniae. For the same compound, the logD in series [4] (octanol/phosphate buffer) was found to be 0.5.
`COc1ncc2ccc(=O)n(CCN3CCC(NCc4cc5c(cn4)OCCO5)CC3)c2n1` displayed a fraction unbound at 16 h, 10 µM in series [1] of 0.27. Further, the IC50 in series [2] was 13 nM; in series [3], 206000 nM. The MIC against Staphylococcus aureus was 0.13 µg/mL (≈ 0.287 µM); with Pseudomonas aeruginosa, above 8 µg/mL; in the series with Escherichia coli, 2 µg/mL (≈ 4.42 µM); against Streptococcus pneumoniae, 0.25 µg/mL (≈ 0.552 µM). The compound also showed a logD in series [4] (octanol/phosphate buffer) of 0.2.
In series [1], `COc1ccc2ccc(=O)n(CCN3CCC(NCc4cc5c(cn4)OCCO5)CC3)c2c1` returned a fraction unbound at 16 h, 10 µM of 0.31. For the same compound, the half-maximal inhibitory concentration (IC50) in series [2] was found to be 22 nM; in series [3], 34000 nM. The MIC is 0.03 µg/mL (≈ 0.0666 µM) in the series with Staphylococcus aureus, above 8 µg/mL against Pseudomonas aeruginosa, 1.5 µg/mL (≈ 3.33 µM) in the series on Escherichia coli and 0.06 µg/mL (≈ 0.133 µM) in the series with Streptococcus pneumoniae. Besides, in series [4] (octanol/phosphate buffer), the logD was determined as 1.32.
Consider `COc1ccc2c(c1)N(CCN1CCC(NCc3ccc4c(n3)NC(=O)CO4)CC1)C(=O)CO2`, for which the fraction unbound at 16 h, 10 µM in series [1] was 0.11. For the same compound, in series [2], the IC50 is 5 nM. Moreover, the MIC in the series on Staphylococcus aureus was 0.13 µg/mL (≈ 0.278 µM); against Pseudomonas aeruginosa, 4 µg/mL (≈ 8.56 µM); in the series with Escherichia coli, 0.25 µg/mL (≈ 0.535 µM); against Streptococcus pneumoniae, 0.5 µg/mL (≈ 1.07 µM). This compound also had a logD in series [4] (octanol/phosphate buffer) of 0.87.
